Data on eleven compounds can be found in ChEMBL document CHEMBL1134580, “Novel hypotensive agents from Verbesina caracasana. 8. Synthesis and pharmacology of (3,4-dimethoxycinnamoyl)-N(1)-agmatine and synthetic analogues” (2001).

In assay [1] the test system is Rattus norvegicus. The experiment in a line: Changes in systolic blood pressure following iv administration at 4.12 umol/kg in anesthetized rats. Type of assay: functional, Artery. An outline of the steps: (§1)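 Adult male Wistar rats (280 ± 5 g) anesthetized with 10% (w/v) ethylurethane in saline, 1 mL/100 g ip. Trachea cannulated for spontaneous breathing, body temperature held at 37 °C, 60 min stabilization. Single iv injection into the femoral vein of a saline-dissolved drug, dose expressed as free base; n = 4 per drug. Aortic systolic/diastolic BP recorded via a femoral artery catheter and pressure transducer; peak change taken.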

The test system of assay [2] is Rattus norvegicus. The assay is described as follows: Changes in diastolic blood pressure following iv administration at 4.12 umol/kg in anesthetized rats. Type of assay: functional, Artery. An outline of the steps: as §1
Assay [3] concerns Rattus norvegicus. The assay is described as follows: Changes in systolic Blood pressure following iv administration at (4.12 umol/kg) anesthetized rats. The format is functional. The procedure, abridged:
as §1

Assay [4] deals with Rattus norvegicus. The experiment in a line: Changes in diastolic Blood pressure following iv administration at (4.12 umol/kg) anesthetized rats. The format is functional. An outline of the steps:
as §1

Assay [5] has as its system Rattus norvegicus. The experiment in a line: Changes in diastolic Blood pressure following iv administration at (25 umol/kg) anesthetized rats. Type of assay: functional. An outline of the steps: as §1
The subject of assay [6] is Rattus norvegicus. The assay is described as follows: Changes in systolic Blood pressure following iv administration at (25 umol/kg) anesthetized rats. Type of assay: functional. The procedure, abridged: as §1
The subject of assay [7] is Rattus norvegicus. The assay is described as follows: Changes in diastolic blood pressure following iv administration at (12 umol/kg)anesthetized rats. Type of assay: functional. An outline of the steps: as §1
Assay [8] deals with Rattus norvegicus. The experiment in a line: Changes in systolic blood pressure following iv administration at (12 umol/kg)anesthetized rats. The format is functional. The procedure, abridged:
as §1

The subject of assay [9] is Rattus norvegicus. The experiment in a line: Changes in systolic Blood pressure following iv administration at (5 umol/kg) anesthetized rats. The format is functional. An outline of the steps:
as §1

Assay [10] deals with Rattus norvegicus. The experiment in a line: Changes in diastolic Blood pressure following iv administration at (5 umol/kg) anesthetized rats. Type of assay: functional. The procedure, abridged:
as §1

Assay [11] deals with Rattus norvegicus. The assay is described as follows: Changes in diastolic Blood pressure following iv administration at (8 umol/kg) anesthetized rats. Type of assay: functional. An outline of the steps:
as §1

Assay [12] concerns Rattus norvegicus. The assay is described as follows: Changes in systolic Blood pressure following iv administration at (8 umol/kg) anesthetized rats. The format is functional. The procedure, abridged: as §1
Assay [13] relates to Rattus norvegicus. The assay is described as follows: Changes in diastolic blood pressure following iv administration at (4.12 umol/kg) anesthetized rats. Type of assay: functional. The procedure, abridged:
as §1

Assay [14] relates to Rattus norvegicus. The assay is described as follows: Changes in systolic blood pressure following iv administration at (4.12 umol/kg) anesthetized rats. Type of assay: functional. The procedure, abridged: as §1

Consider `COc1ccc(/C=C/C(=O)NCCCCN=C(N)N)cc1OC.CS(=O)(=O)O`, for which the results for the Blood pressure in the assay with Rattus norvegicus [1] and with Rattus norvegicus [2] were -21 mmHg and -30 mmHg, respectively.
Regarding `COc1ccc(/C=C/C(=O)NCCCN=C(N)N)cc1OC.CS(=O)(=O)O`, the Blood pressure with Rattus norvegicus [3] was -24 mmHg; in the assay on Rattus norvegicus [4] it was -28 mmHg.
In the case of `COc1ccc(/C=C/C(=O)NCCN=C(N)N)cc1OC.CS(=O)(=O)O`, the Blood pressure in the assay on Rattus norvegicus [3] is recorded as -29 mmHg; in the assay on Rattus norvegicus [4] it was -33 mmHg.
For the compound `N=C(N)NCCN1CCCCCCC1` [GUANETHIDINE], the Blood pressure in the assay with Rattus norvegicus [5] was -23 mmHg; in the assay with Rattus norvegicus [6] it was -32 mmHg.
Take `COc1ccc(/C=C/C(=O)NCCCCCN=C(N)N)cc1OC.CS(=O)(=O)O`: the Blood pressure in the assay on Rattus norvegicus [3] is on record as -17 mmHg; in the assay on Rattus norvegicus [4] it was -27 mmHg.
As for `C[N+](C)(C)CCCCCC[N+](C)(C)C.[Cl-].[Cl-]` [HEXAMETHONIUM CHLORIDE], the Blood pressure in the assay with Rattus norvegicus [7] was -30 mmHg; in the assay with Rattus norvegicus [8] it was -46 mmHg.
Consider `COc1ccc(Cc2nccc3cc(OC)c(OC)cc23)cc1OC` [PAPAVERINE], for which the Blood pressure in the assay with Rattus norvegicus [9] is reported as -21 mmHg; in the assay on Rattus norvegicus [10], -16 mmHg.
Consider `COc1ccc(C=CC(=O)NCCCCN=C(N)N)cc1OC`, for which the values for the Blood pressure in the assay with Rattus norvegicus [3] and in the assay on Rattus norvegicus [4] were -12 mmHg and -10 mmHg, respectively.
Turning to `COC(=O)[C@H]1[C@H]2C[C@@H]3c4[nH]c5cc(OC)ccc5c4CCN3C[C@H]2C[C@@H](OC(=O)c2cc(OC)c(OC)c(OC)c2)[C@@H]1OC` [RESERPINE], the Blood pressure in the assay on Rattus norvegicus [11] is -27 mmHg; in the assay with Rattus norvegicus [12] it was -34 mmHg.
In the case of `COc1ccc(/C=C/C(=O)NCCCCCCN=C(N)N)cc1OC.CS(=O)(=O)O`, the Blood pressure is reported as -36 mmHg in the assay on Rattus norvegicus [13] and -14 mmHg in the assay with Rattus norvegicus [14].
Regarding `COc1ccc(C(=O)NCCCC/N=C(\N)NCC=C(C)C)cc1.CS(=O)(=O)O`, the Blood pressure in the assay with Rattus norvegicus [3] is recorded as -28 mmHg; in the assay on Rattus norvegicus [4] it was -31 mmHg.
